According to publication PMC4293705 (ChemPlusChem, 2012):
“And” between values parts separate entries of the source, which are not always exact repeats. Identical values can stand only once. Like-named read-outs stand apart in the source and are kept apart here. Marks after values point to notes of the source that are not given here.

How the values were obtained:
[1] = test system: HepaRG cells
[2] = log D determination by micro-HPLC; assay type: physicochemical; settings: for log D: pH 7, n-octanol/phosphate buffer, HPLC
[3] = assay type: physicochemical; settings: I = 0.1 M (KCl), T = 298 K, H2O/DMSO v/v 30:70; for Log β 1 1–3 (stability constant of Fe^III complex): 5a value by potentiometric and spectrophotometric titrations; for Log β 1 1–2 (stability constant of Fe^III complex): potentiometric and spectrophotometric titrations
Outline: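 Performed in H2O/DMSO 30:70 v/v […], I = 0.1 (KCl), 25 °C under argon. Ligand at 10−4–10−5 M with EDTA-standardised FeCl3 at metal:ligand ratios 1:3, 1:2 and 1:1. Potentiometric and spectrophotometric titrations covered pH 1–13. For spectrophotometry, acidified FeIII–ligand solutions were titrated with KOH to pH 6.5, recording UV-visible spectra after each addition at 25.0 °C. pKw 17.16.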

[4] = test system: MDA-MB-231 cells; test: BrdU assay, MDA-MB-231 cell survival; assay type: cell-based; settings: 48 h; for effect on MDA-MB-231 cell survival: 10^−8 to 10^−5 M
Outline: (§1)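 Survival version of the BrdU kit assay. HUVEC (2 × 10^4/well) in 1 % FBS; MDA-MB-231 (1.5 × 10^4/well) in 0 % FBS; triplicate wells. After 24 h serum-free phenol-red-free synchronisation, cells exposed 48 h to test compound at 10−8–10−5 M. BrdU (0.01 mM final) added, re-incubated 2–24 h, OD at 450 and 595 nm. Normalised to untreated controls after background subtraction.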

[5] = test system: HUVEC; test: Matrigel assay, HUVEC capillary-tube formation; assay type: cell-based, human; settings: 16 h; for effect on HUVEC capillary tube formation versus control: 10^−6 to 10^−5 M
Outline: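 Forty thousand HUVECs seeded on Matrigel in M199 with 10 % FBS containing test compound (10−5 to 10−6 M) and incubated 16 h. Capillary network length quantified by image analysis of micrographs. Untreated cells as control; genistein 30 μg mL−1 (inhibitor) and EGF 50 ng mL−1 (activator) as references. At least three separate experiments; mean ± SEM; ANOVA and Student's test.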

[6] = test system: HUVEC; test: BrdU assay, HUVEC proliferation; assay type: cell-based, human; settings: 48 h; for effect on HUVEC proliferation: 10^−8 to 10^−5 M
Outline: (§2)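 HUVECs grown on 0.2 % gelatin in M199 with 20 % FBS and ECGS, passages 2–5. HUVEC seeded at 2 × 10^4 and MDA-MB-231 at 1.5 × 10^4 cells/well, in triplicate. Next day, G1-synchronised 24 h in serum-free phenol-red-free medium. Test compound (10−8–10−5 M) given in 10 % FBS for 48 h. BrdU (0.01 mM final) added for 2–24 h; OD read at 450/595 nm. Values background-subtracted and normalised to untreated controls.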

[7] = test system: HUVEC; test: Wound-healing assay, HUVEC migration; assay type: cell-based, human; settings: 16 h; for effect on HUVEC migration versus control: 10^−6 to 10^−5 M
Outline: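 HUVECs (4 × 10^5/well) plated on 0.2 % gelatin; wound made after 24 h on the confluent layer. Cells then treated 16 h with test compound (10−5 to 10−6 M) in phenol-red-free M199 with 10 % FBS and photographed at 16 h. Genistein 30 μg mL−1 and EGF 50 ng mL−1 as references. At least three experiments; mean ± SEM; ANOVA/Student's test.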

[8] = test system: human hepatocarcinoma HepaRG cells; test: SDH activity; assay type: cell-based
[9] = test system: MDA-MB-231 cells; test: BrdU assay, MDA-MB-231 cell proliferation; assay type: cell-based; settings: 48 h; for effect on MDA-MB-231 cell proliferation: 10^−8 to 10^−5 M
Outline: as §2

[10] = test system: human hepatocarcinoma HepaRG cells; test: Extracellular LDH leakage; assay type: cell-based; settings: 72 h; for % LDH/control with Fe^III 20 μM / % LDH/control without Fe^III: cell supernatant
[11] = test system: HUVEC; test: BrdU assay, HUVEC survival; assay type: cell-based, human; settings: 48 h; for effect on HUVEC survival: 10^−8 to 10^−5 M
Outline: as §1

[12] = Protonation constants by potentiometric titration in H2O/DMSO; assay type: physicochemical; settings: for pKa: H2O/DMSO (v/v 30:70) solution
Outline: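 Ligand (10−4–10−5 M, from DMSO solutions) titrated in H2O/DMSO 30:70 v/v at I = 0.1 (KCl), 25 °C, under argon. Automated titration with carbonate-free KOH standardised against potassium hydrogen phthalate. Read on a glass electrode with Ag/AgCl reference; 120–150 points per titration; pKw 17.16. Constants from nonlinear least-squares refinement of the potentiometric data.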

[13] = reported value; cited from earlier work
[14] = reported in the literature; cited from earlier work
[15] = read-out: SDH, IC50 without Fe^III, HepaRG cells, 72 h treatment, MTT assay
[16] = I = 0.1 M (KCl), T = 298 K, H2O/DMSO v/v 30:70

SMILES | membrane diffusion / presence in intracellular medium after cell lysis [1] | log D [2] | Log β 1 2–6 (stability constant of Fe^III complex) [3] | Log β 1 1–3 (stability constant of Fe^III complex) [3] | IC50 [8, 15] [µM] | % LDH/control with Fe^III 20 μM ([10]; compound 10 μM) [%] | % LDH/control without Fe^III ([10]; compound 10 μM) | % LDH/control with Fe^III 20 μM ([10]; compound 100 μM) [%] | % LDH/control without Fe^III ([10]; compound 100 μM) [%] | Log β 0 1–1 (overall protonation constant) [12, 16] | Log β 0 1–2 (overall protonation constant) [12, 16] | Log β 0 1–3 (overall protonation constant) [12, 16] | pKa1 [12, 16] | pKa2 [12, 16] | pKa3 [12, 16] | Log β 1 1–2 (stability constant of Fe^III complex) [3] | effect on MDA-MB-231 cell survival [4] | effect on HUVEC capillary tube formation versus control [5] | effect on HUVEC proliferation [6] | effect on HUVEC migration versus control [7] | other results
O=C(CCOCCOc1c2cccc1Cc1cccc(c1O)Cc1cccc(c1O)Cc1cccc(c1O)C2)Nc1ccc(-n2nc(-c3ccccc3O)nc2-c2ccccc2O)cc1 [5a, 25-{1-[2-(2-{4-[3,5-Bis-(2-hydroxyphenyl)-1,2,4-triazol-1-yl]phenyl}carbamoylethoxy)ethoxy]}-26,27,28-trihydroxycalix[4]arene] | found in the intracellular medium | 4.59 (±0.06) | −19.23(8) | −1.74(1) ^[c] | 6 ± 1 | 67 ±6 | 105% and 105 ±11% | 187 ±5 | 200 ±15 | −6.67(2) | −17.12(2) | −29.63(2) | 6.67 | 10.45 | 12.51 |  |  |  |  |  | decrease of MDA-MB-231 survival versus control ([4]; 10^−5 M): 58%; decrease of MDA-MB-231 survival versus control ([4]; 10^−6 M): 51%; decrease of HUVEC ability to form capillary tubes versus control ([5]; 10^−5 M): 48%; decrease of HUVEC ability to form capillary tubes versus control ([5]; 10^−6 M): 42%; reduction of HUVEC proliferation versus control ([6]; 10^−5 M): 74%; reduction of HUVEC proliferation versus control ([6]; 10^−6 M): 51%; reduction of HUVEC proliferation versus control ([6]; 10^−7 M): 46%; reduction of HUVEC migration versus control ([7]; 10^−5 M): 59%; reduction of HUVEC migration versus control ([7]; 10^−6 M): 51%; concentrations at which the compound is cytostatic ([8]; HepaRG cells, 72 h, deduced from dose–effect curves): lower than 10 μM; SDH value relative to the control ([8]; compound 10 μM, HepaRG cells, 72 h): 6%; decrease of MDA-MB-231 cell proliferation versus control ([9]; 10^−5 M): 73%; decrease of MDA-MB-231 cell proliferation versus control ([9]; 10^−6 M): 62%; decrease of MDA-MB-231 cell proliferation versus control ([9]; 10^−7 M): 33%; concentrations inducing a cytotoxic effect (membrane damage, LDH leakage) ([10]; deduced from dose–effect curves): higher than 10 μM; decrease of HUVEC survival versus control ([11]; 10^−5 M): 65%; decrease of HUVEC survival versus control ([11]; 10^−6 M): 56%; decrease of HUVEC survival versus control ([11]; 10^−7 M): 28%
O=C(CCOCCOc1c2cccc1Cc1cccc(c1O)Cc1cccc(c1OCCOCCC(=O)Nc1ccc(-n3nc(-c4ccccc4O)nc3-c3ccccc3O)cc1)Cc1cccc(c1O)C2)Nc1ccc(-n2nc(-c3ccccc3O)nc2-c2ccccc2O)cc1 [5b, 25,27-Bis-{1-[2-(2-{4-[3,5-bis(2-hydroxyphenyl)-1,2,4-triazol-1-yl]-phenyl}carbamoylethoxy)ethoxy]}-26,28-dihydroxycalix[4]arene] | found in the intracellular medium | 3.49 (±0.05) |  | −5.08(6) | 90 ± 7 | 91 ±11 | 76 ±4% | 69 ±6 | 103 ±2 | −9.88(3) | −21.11(3) | −33.21(3) | 9.88 | 11.23 | 12.10 | −2.35(8) ^[c] | did not show any effect | did not show any effect | did not show any effect | did not show any effect | reduction of the lipophilicity in comparison with 5a ([2]; from log D at pH 7): about 12 fold; effect on MDA-MB-231 cell proliferation [9]: did not show any effect; effect on HUVEC survival [11]: did not show any effect; Log β 0 1–4 (overall protonation constant) [12, 16]: −46.38(6); Log β 0 1–5 (overall protonation constant) [12, 16]: −59.85(4); pKa4 [12, 16]: 13.17; pKa5 [12, 16]: 13.47
Oc1c2cccc1Cc1cccc(c1O)Cc1cccc(c1O)Cc1cccc(c1O)C2 [compound 6, calix[4]arene] |  |  |  |  |  |  |  |  |  |  |  |  |  |  |  |  |  |  |  |  | pKa (easily deprotonated site of the calix[4]arene core) ([12]; acid–base properties in solution): 4.6
O=C(O)c1ccc(-n2nc(-c3ccccc3O)nc2-c2ccccc2O)cc1 [ICL670, deferasirox, reference compound] |  |  | −20.35(8) | −6.48(9) |  | 80 ±5 | 87 ±7% | 88 ±1 | 101 ±13 | −5.56(5) | −16.55(7) | −29.53(7) |  |  |  | −1.06(9) ^[c] | did not show any effect | did not show any effect | did not show any effect | did not show any effect | Log β 1 2–5 (stability constant of Fe^III complex) [3]: −13.72(9); log D [13]: −0.1; pFe [14]: 23.5; IC50 ([8]; Homo sapiens, HepaRG, 72 h, read-out: SDH, IC50 with Fe^III 20 μM): 61 ± 7 µM; IC50 ([8]; Homo sapiens, HepaRG, 72 h, read-out: SDH, IC50 without Fe^III): 11 ± 4 µM; effect on MDA-MB-231 cell proliferation [9]: did not show any effect; effect on HUVEC survival [11]: did not show any effect; pKa ([12]; pKa1, I = 0.1 M (KCl), T = 298 K, H2O/DMSO v/v 30:70): 5.56; pKa ([12]; pKa2, I = 0.1 M (KCl), T = 298 K, H2O/DMSO v/v 30:70): 11; pKa ([12]; pKa3, I = 0.1 M (KCl), T = 298 K, H2O/DMSO v/v 30:70): 13
